We go through 28 compounds from ChEMBL document CHEMBL3286141 (Bioorg Med Chem, 2014).

Assay [1] is described as follows: (§1) Antiproliferative activity against human pancreatic stellate cells at 5 uM after 24 to 48 hrs by AlamarBlue assay. It is filed as functional. Put shortly: (§2)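 Transformed human PSC seeded at 3×10^3 cells/well in sextuplicate. Next day exposed to compound at the stated single concentration in 1% FBS medium for 24–48 h. Viability read by AlamarBlue fluorescence (ex/em 544/590 nm). Values are the mean of at least three independent experiments.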

Assay [2] is described as follows: (§3) Antiproliferative activity against human pancreatic stellate cells at 10 uM after 24 to 48 hrs by AlamarBlue assay. It counts as functional. Put shortly:
as §2

A short description of assay [3]: (§4) Antiproliferative activity against human pancreatic stellate cells at 20 uM after 24 to 48 hrs by AlamarBlue assay. It counts as functional. A digest of the protocol:
as §2

For assay [4], the species on record is Homo sapiens. The description is as §1. It counts as functional. A digest of the protocol:
as §2

The species entered for assay [5] is Homo sapiens. The assay is described as §3. It is filed as functional. A digest of the protocol:
as §2

Assay [6] concerns Mus musculus. The assay can be described thus: Anti-fibrotic activity in C57BL/6 mouse caerulein-induced chronic pancreatitis model assessed as reduction of stromal fibrosis at 0.5 mg/kg, po administered qd for 6 days per week for 3 weeks using hematoxylin 7211 staining by immunohistochemistry analysis. It is filed as functional, organism-based. Further details: dose 0.5 mg/kg.

The subject of assay [7] is Mus musculus. The assay can be described thus: Anti-fibrotic activity in C57BL/6 mouse caerulein-induced chronic pancreatitis model assessed as reduction of tissue edema at 0.5 mg/kg, po administered qd for 6 days per week for 3 weeks using hematoxylin 7211 staining by immunohistochemistry analysis. It is filed as functional, organism-based. Further details: dose 0.5 mg/kg.

Assay [8] deals with Mus musculus. The assay is described as follows: Anti-fibrotic activity in C57BL/6 mouse caerulein-induced chronic pancreatitis model assessed as reduction of acinar cell damage at 0.5 mg/kg, po administered qd for 6 days per week for 3 weeks using hematoxylin 7211 staining by immunohistochemistry analysis. It counts as functional, organism-based. Also noted: dose 0.5 mg/kg.

The test system of assay [9] is Mus musculus. The assay can be described thus: Anti-fibrotic activity in C57BL/6 mouse caerulein-induced chronic pancreatitis model assessed as reduction of fibrosis at 0.5 mg/kg, po administered qd for 6 days per week for 3 weeks using hematoxylin 7211 staining by image analysis. It is filed as functional, organism-based. Also noted: dose 0.5 mg/kg. Put shortly:
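C57BL/6 mice given cerulein 50 μg/kg i.p. hourly for 5 h, 3 d/week for 4 weeks; PBS controls. From week 2, oral gavage at 0.5 mg/kg/d, 6 d/week for 3 weeks, in 0.5% methylcellulose + 0.025% Tween 20. Formalin-fixed paraffin sections (5 μm) stained by IHC for fibronectin with hematoxylin counterstain; percent area of stain quantified by image analysis. n = 10–11 per group.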

The nature of assay [10]: Antiproliferative activity against human pancreatic stellate cells after 24 hrs by AlamarBlue assay. It is filed as functional. Put shortly: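 Immortalized human PSC (SV40 large T plus telomerase, DMEM/10% FBS) seeded at 3×10^3 cells/well in sextuplicate. Next day switched to 1% FBS with a range of compound concentrations for 24 h. AlamarBlue fluorescence read at 544/590 nm. IC50 taken by nonlinear regression of fluorescence versus log concentration, as mean ± SEM of at least three independent experiments.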

Assay [11] is described as follows: Induction of apoptosis in human pancreatic stellate cells after 14 hrs by cell death detection ELISAPLUS assay. It counts as functional. A digest of the protocol: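 Transformed human PSC (primary cells immortalised with SV40 large T antigen and telomerase; grown in DMEM, 10% FBS, 37 °C) plated at 8×10^3 per well in triplicate; next day switched to 1% FBS with compound at various doses for 14 h. Cytoplasmic nucleosomes detected by sandwich ELISA, absorbance at 405 nm. EC50 by nonlinear regression against log concentration; at least three independent experiments.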

Assay [12] is filed under the species Homo sapiens. The description is as §4. It counts as functional. A digest of the protocol:
as §2

Calls of active or inactive are those of the source. The rule behind the calls is not given here.

The compound `COC(=O)[C@@H]1CCCN1CCOc1ccc(-c2cc(=O)c3c(OC)cc(OC)cc3o2)cc1` registered an inhibition at 5 µM in [1] of 22%. In [2], this compound had an inhibition at 10 µM of 37%. In assay [3], this compound yielded an inhibition at 20 µM of 67%.

Regarding `COc1cc(OC)c2c(=O)cc(-c3ccc(OCCBr)cc3)oc2c1`, the inhibition entry in the assay filed under Homo sapiens [4] and in the assay listed under Homo sapiens [5] was “inactive” each time. This compound also showed an inhibition at 20 µM in [3] of 20%.

`O=c1cc(-c2ccc(OCCN3CCCC3)cc2)oc2cc(O)cc(O)c12`: the inhibition at 5 µM in assay [1] was found to be 2%. Further, the inhibition at 10 µM in assay [2] is 71%. For the same compound, at 20 µM the inhibition in assay [3] was 90%.

In [1], `COc1cc(OC)c2c(=O)cc(-c3ccc(OCCCN)cc3)oc2c1` registered an inhibition at 5 µM of 22%. In assay [2], this compound returned an inhibition at 10 µM of 39%.

In assay [1], `COc1cc(OC)c2c(=O)cc(-c3ccc(NCCN4CCCC4)cc3)oc2c1` yielded an inhibition at 5 µM of 21%. In [2], this compound showed an inhibition at 10 µM of 51%. In assay [3], the inhibition at 20 µM was 80%.

Consider `COc1cc(OC)c2c(=O)cc(-c3ccc(OC4CCNCC4)cc3)oc2c1`, for which the inhibition result in the assay filed under Homo sapiens [4] was “inactive”. In [2], this compound registered an inhibition at 10 µM of 21%.

With `COc1cc(OC)c2c(=O)cc(-c3ccc(OCCCN(C)C)cc3)oc2c1`, testing at 5 µM in [1] gave an inhibition of 36%. This compound yielded an inhibition at 10 µM in assay [2] of 59%. The same compound had an inhibition at 20 µM in assay [3] of 86%.

In assay [1], `COc1cc(OC)c2c(=O)cc(-c3ccc(OCCN4CCCC4=O)cc3)oc2c1` yielded an inhibition at 5 µM of 7%. In addition, the inhibition at 10 µM in assay [2] was 14%. Further, the inhibition at 20 µM in assay [3] was determined as 33%.

In the case of `O=c1cc(-c2ccc(O)cc2)oc2cc(O)cc(O)c12` [APIGENIN], the outcome in the assay on Mus musculus [6], with Mus musculus [7], in the assay with Mus musculus [8] and in the assay with Mus musculus [9] was Active. In addition, 5 µM produced 11% inhibition in assay [1]. In [2], this compound returned an inhibition at 10 µM of 34%. Further, the inhibition at 20 µM in assay [3] turned out to be 64%. This compound returned an IC50 in [10] of 18.6 µM. In addition, the concentration for a half-maximal effect (EC50) in assay [11] is 24.5 µM.

Take `COc1cc(OC)c2c(=O)cc(-c3ccc(OCCF)cc3)oc2c1`: the inhibition entry in the assay filed under Homo sapiens [4] and in the assay listed under Homo sapiens [5] was “inactive” throughout. Also, the inhibition at 20 µM in assay [3] turned out to be 21%.

For the compound `COc1cc(OC)c2c(=O)cc(-c3ccc(NCCN(C)C)cc3)oc2c1`, in [1], the inhibition at 5 µM is 30%. Also, the inhibition at 10 µM in [2] was 60%. In assay [3], the inhibition at 20 µM amounted to 84%.

Compound `COc1cc(OC)c2c(=O)cc(-c3ccc(OC4CCN(C)CC4)cc3)oc2c1` came in with an inhibition at 5 µM in [1] of 28%. In [2], this compound returned an inhibition at 10 µM of 49%.

With `COc1cc(OC)c2c(=O)cc(-c3ccc(OCC(O)CN4CCCC4)cc3)oc2c1` (centres undefined), the inhibition at 5 µM in [1] turned out to be 21%. For the same compound, in assay [2], the inhibition at 10 µM was 37%. The inhibition at 20 µM in [3] came to 57%.

In [1], `CCN(CC)CCOc1ccc(-c2cc(=O)c3c(OC)cc(OC)cc3o2)cc1` displayed an inhibition at 5 µM of 33%. In [2], this compound came in with an inhibition at 10 µM of 60%. Besides, the inhibition at 20 µM in assay [3] was 72%.

Consider `COc1cc(OC)c2c(=O)cc(-c3ccc(OCCN)cc3)oc2c1`, for which, in assay [1], the inhibition at 5 µM came out at 6%. Besides, the inhibition at 10 µM in [2] turned out to be 35%. In addition, the inhibition at 20 µM in assay [3] worked out at 70%.

`COc1cc(OC)c2c(=O)cc(-c3ccc(Br)cc3)oc2c1` gave an inhibition at 5 µM in assay [1] of 12%. Moreover, 10 µM produced 10% inhibition in assay [2]. In assay [3], this compound had an inhibition at 20 µM of 22%.

Consider `COc1cc(OC)c2c(=O)cc(-c3ccc(O)cc3)oc2c1`, for which the inhibition result in the assay listed under Homo sapiens [4], in the assay filed under Homo sapiens [5] and in the assay listed under Homo sapiens [12] was “inactive” in each case.

In the case of `COc1cc(OC)c2c(=O)cc(-c3ccc(OCC4CO4)cc3)oc2c1` (centres undefined), the outcome in the assay on Mus musculus [6], with Mus musculus [7], with Mus musculus [8] and with Mus musculus [9] was Active. In assay [1], this compound came in with an inhibition at 5 µM of 69%. In assay [2], the inhibition at 10 µM turned out to be 89%. The inhibition at 20 µM in assay [3] turned out to be 93%. In assay [10], this compound had an IC50 of 2.5 µM. In addition, the midpoint of the response in assay [11], the EC50, lay at 9.6 µM.

Regarding `COc1cc(OC)c2c(=O)cc(-c3ccc(OCCN4CCCCC4)cc3)oc2c1`, testing at 5 µM in [1] gave an inhibition of 45%. For the same compound, in assay [2], 10 µM produced 64% inhibition. For the same compound, the inhibition at 20 µM in assay [3] came to 97%.

With `COc1cc(OC)c2c(=O)cc(-c3ccc(OCC(O)CN4CCCCC4)cc3)oc2c1` (centres undefined), the result with Mus musculus [6], with Mus musculus [7], in the assay with Mus musculus [8] and with Mus musculus [9] was Active. The compound also had an inhibition at 5 µM in [1] of 34%. The inhibition at 10 µM in assay [2] is 65%. In [3], this compound yielded an inhibition at 20 µM of 95%. The IC50 in assay [10] amounted to 8 µM. For the same compound, it took 35.2 µM to reach a half-maximal effect in assay [11] (EC50).

Take `COc1cc(O)c2c(=O)cc(-c3ccc(OCCN4CCCC4)cc3)oc2c1`: in the assay listed under Homo sapiens [4], the inhibition entry is “inactive”. This compound also gave an inhibition at 10 µM in [2] of 39%. The compound further gave an inhibition at 20 µM in assay [3] of 99%.

The compound `COc1cc(OC)c2c(=O)cc(-c3ccc(OCCN(C)C)cc3)oc2c1` showed an inhibition at 5 µM in [1] of 19%. For the same compound, the inhibition at 10 µM in assay [2] stood at 51%. Moreover, at 20 µM the inhibition in assay [3] was 65%.

On to `COc1cc(OC)c2c(=O)cc(-c3ccc(OCCN4CCOCC4)cc3)oc2c1`, for which the inhibition entry in the assay filed under Homo sapiens [4], in the assay listed under Homo sapiens [5] and in the assay listed under Homo sapiens [12] was “inactive” each time.

For the compound `COc1cc(OC)c2c(=O)cc(-c3ccc(-c4ccc(F)nc4)cc3)oc2c1`, the inhibition entry in the assay listed under Homo sapiens [4] was “inactive”. 10 µM produced 6% inhibition in [2]. For the same compound, in [3], the inhibition at 20 µM worked out at 19%.

Compound `COc1cc(OC)c2c(=O)cc(-c3ccc(OCCN4CCCC4)cc3)oc2c1` had an inhibition at 5 µM in assay [1] of 48%. Further, 10 µM produced 66% inhibition in assay [2]. Besides, at 20 µM the inhibition in assay [3] was 98%.

For the compound `COc1cc(OC)c2c(=O)cc(-c3ccc(OCCN4CCN(C)CC4)cc3)oc2c1`, the inhibition at 5 µM in assay [1] worked out at 22%. In addition, the inhibition at 10 µM in [2] turned out to be 42%. This compound also gave an inhibition at 20 µM in [3] of 67%.

In assay [1], `COc1cc(OC)c2c(=O)cc(-c3ccc(OCC(O)CN(C)C)cc3)oc2c1` (centres undefined) showed an inhibition at 5 µM of 42%. The same compound came in with an inhibition at 10 µM in assay [2] of 60%. Moreover, in assay [3], the inhibition at 20 µM stood at 71%.

Turning to `COc1cc(OC)c2c(=O)cc(-c3ccc(OCC(O)CO)cc3)oc2c1` (centres undefined), the inhibition result in the assay listed under Homo sapiens [4] was “inactive”. In assay [2], the inhibition at 10 µM was 11%. This compound gave an inhibition at 20 µM in assay [3] of 16%.
